# Results from PMC6398604 (Journal of medicinal chemistry, 2018).
# Key:
# rat hepatocytes = assay: Hepatocyte stability; type: in vitro ADME
# Rat pharmacokinetics = type: in vivo; conditions: for rat PK profile (in words): rat PK studies; for clearance: rat, plasma, iv, 1 mg/kg
# [1] = Mouse Blood-Brain Barrier; type: in vivo; conditions: 10 mg/kg ip, mice
# How it was run: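 Male C57BL/6J mice (8 weeks) were habituated and handled before dosing. Test compound was suspended in 0.1% Tween80, 0.1% silicone antifoam and 1% methylcellulose in water, then given once ip at 10 mg/kg (10 mL/kg). At 5, 15 or 60 min, mice under isoflurane gave cardiac blood (Li-heparin) and were PBS-perfused. Plasma was spun 2000 rpm, 4°C, 15 min. Brain was homogenised in 4x (w/v) PBS pH 7.4 for total levels.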
# [2] = Rat biomarker assay: inhibitor concentrations in plasma, brain and CSF; type: in vivo; conditions: for concentration at 4 h: male, Sprague Dawley, CSF, oral, 10 mg/kg, Free CSF, 4 hours after 10mg/kg oral dose, corrected for non-specific binding to CSF
# [3] = cited from earlier work
# [4] = cited from earlier work; remark: listed apart in the source
# Human MB-COMT = molecular target: T1, Human MB-COMT (Homo sapiens, UniProt P21964); assay: MTase Glo Methyltransferase assay, MB-COMT; type: biochemical
# T1 sequence (P21964 1-271): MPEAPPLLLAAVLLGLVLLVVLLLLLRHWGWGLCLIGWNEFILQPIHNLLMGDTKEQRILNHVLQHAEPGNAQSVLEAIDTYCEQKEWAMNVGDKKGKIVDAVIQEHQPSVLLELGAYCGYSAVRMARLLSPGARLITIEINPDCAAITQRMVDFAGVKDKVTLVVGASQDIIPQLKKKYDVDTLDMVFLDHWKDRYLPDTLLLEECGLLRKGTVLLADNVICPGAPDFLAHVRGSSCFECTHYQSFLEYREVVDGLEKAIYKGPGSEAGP
# [5] = test system: dopamine metabolites HVA and DOPAC in rat CSF (COMT); assay: Rat biomarker assay: HVA and DOPAC in CSF; type: in vivo; conditions: 4 hours after 10 mpk oral
# [6] = Non-specific binding to CSF by equilibrium dialysis; type: in vitro ADME; conditions: pooled rat CSF, 2 μM testing concentration
# P-gp = P-gp (Homo sapiens, UniProt P08183); assay: Transporter susceptibility and inhibitory activity, P-gp; type: in vitro ADME; conditions: data not shown
# BCRP = molecular target: T2, BCRP (Homo sapiens, UniProt Q9UNQ0); assay: Transporter susceptibility and inhibitory activity, BCRP; type: in vitro ADME; conditions: data not shown
# T2 sequence (Q9UNQ0 1-655): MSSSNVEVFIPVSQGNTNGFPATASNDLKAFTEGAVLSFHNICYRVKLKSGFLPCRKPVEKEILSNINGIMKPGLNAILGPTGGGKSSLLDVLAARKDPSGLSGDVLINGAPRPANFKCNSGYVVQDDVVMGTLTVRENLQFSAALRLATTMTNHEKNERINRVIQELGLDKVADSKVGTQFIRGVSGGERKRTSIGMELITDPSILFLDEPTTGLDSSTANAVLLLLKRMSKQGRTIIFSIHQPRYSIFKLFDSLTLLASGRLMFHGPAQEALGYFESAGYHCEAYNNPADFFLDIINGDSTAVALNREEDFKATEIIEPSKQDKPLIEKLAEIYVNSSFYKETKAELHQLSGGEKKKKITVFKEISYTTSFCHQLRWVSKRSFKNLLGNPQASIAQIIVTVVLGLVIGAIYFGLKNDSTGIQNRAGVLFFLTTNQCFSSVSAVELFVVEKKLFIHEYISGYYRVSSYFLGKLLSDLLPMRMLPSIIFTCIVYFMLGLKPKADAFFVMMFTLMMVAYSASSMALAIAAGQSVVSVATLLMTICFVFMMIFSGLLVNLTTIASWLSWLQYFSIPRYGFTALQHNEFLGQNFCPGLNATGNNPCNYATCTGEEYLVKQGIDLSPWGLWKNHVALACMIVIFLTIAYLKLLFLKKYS
# MRP2 = MRP2 (Homo sapiens, UniProt Q92887); assay: Transporter susceptibility and inhibitory activity, MRP2; type: in vitro ADME; conditions: data not shown
# P-glycoprotein = P-glycoprotein (Homo sapiens, UniProt P08183); assay: P-gp efflux ratio in P-glycoprotein expressing MDCK cells; type: in vitro ADME
# Chain of P-glycoprotein (P08183 whole entry): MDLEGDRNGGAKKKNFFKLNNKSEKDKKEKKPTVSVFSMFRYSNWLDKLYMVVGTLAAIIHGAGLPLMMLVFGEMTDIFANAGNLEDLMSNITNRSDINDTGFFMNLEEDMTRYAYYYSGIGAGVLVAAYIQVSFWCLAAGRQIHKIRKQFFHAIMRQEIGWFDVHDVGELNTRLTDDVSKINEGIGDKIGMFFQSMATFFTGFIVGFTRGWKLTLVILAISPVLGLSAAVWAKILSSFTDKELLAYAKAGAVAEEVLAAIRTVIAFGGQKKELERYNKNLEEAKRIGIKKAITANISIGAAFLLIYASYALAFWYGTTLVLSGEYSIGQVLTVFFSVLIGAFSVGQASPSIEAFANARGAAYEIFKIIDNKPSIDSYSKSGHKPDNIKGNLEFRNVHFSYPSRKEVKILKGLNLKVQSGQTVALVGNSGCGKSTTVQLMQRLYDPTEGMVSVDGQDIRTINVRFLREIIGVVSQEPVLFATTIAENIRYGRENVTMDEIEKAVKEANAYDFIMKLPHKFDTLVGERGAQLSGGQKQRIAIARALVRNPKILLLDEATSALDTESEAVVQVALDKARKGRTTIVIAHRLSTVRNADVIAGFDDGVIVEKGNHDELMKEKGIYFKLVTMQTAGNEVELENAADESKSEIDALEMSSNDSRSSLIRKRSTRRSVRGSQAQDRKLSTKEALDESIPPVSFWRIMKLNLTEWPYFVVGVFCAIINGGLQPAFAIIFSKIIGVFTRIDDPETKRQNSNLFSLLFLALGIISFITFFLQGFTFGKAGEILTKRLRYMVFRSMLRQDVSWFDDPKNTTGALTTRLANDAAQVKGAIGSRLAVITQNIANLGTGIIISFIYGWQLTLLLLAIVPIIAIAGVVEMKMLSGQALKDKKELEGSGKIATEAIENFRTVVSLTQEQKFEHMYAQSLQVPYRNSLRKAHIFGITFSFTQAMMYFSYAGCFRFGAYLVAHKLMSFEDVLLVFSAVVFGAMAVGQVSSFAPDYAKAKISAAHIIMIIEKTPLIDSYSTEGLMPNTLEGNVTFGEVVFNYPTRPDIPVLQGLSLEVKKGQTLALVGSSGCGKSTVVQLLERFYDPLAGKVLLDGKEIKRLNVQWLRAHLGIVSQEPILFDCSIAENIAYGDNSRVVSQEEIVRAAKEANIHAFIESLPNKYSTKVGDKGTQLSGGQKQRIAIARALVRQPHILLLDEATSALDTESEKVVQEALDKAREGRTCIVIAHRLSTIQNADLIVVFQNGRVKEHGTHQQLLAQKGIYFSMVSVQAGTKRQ
# Chain of MRP2 (Q92887 whole entry, species assumed): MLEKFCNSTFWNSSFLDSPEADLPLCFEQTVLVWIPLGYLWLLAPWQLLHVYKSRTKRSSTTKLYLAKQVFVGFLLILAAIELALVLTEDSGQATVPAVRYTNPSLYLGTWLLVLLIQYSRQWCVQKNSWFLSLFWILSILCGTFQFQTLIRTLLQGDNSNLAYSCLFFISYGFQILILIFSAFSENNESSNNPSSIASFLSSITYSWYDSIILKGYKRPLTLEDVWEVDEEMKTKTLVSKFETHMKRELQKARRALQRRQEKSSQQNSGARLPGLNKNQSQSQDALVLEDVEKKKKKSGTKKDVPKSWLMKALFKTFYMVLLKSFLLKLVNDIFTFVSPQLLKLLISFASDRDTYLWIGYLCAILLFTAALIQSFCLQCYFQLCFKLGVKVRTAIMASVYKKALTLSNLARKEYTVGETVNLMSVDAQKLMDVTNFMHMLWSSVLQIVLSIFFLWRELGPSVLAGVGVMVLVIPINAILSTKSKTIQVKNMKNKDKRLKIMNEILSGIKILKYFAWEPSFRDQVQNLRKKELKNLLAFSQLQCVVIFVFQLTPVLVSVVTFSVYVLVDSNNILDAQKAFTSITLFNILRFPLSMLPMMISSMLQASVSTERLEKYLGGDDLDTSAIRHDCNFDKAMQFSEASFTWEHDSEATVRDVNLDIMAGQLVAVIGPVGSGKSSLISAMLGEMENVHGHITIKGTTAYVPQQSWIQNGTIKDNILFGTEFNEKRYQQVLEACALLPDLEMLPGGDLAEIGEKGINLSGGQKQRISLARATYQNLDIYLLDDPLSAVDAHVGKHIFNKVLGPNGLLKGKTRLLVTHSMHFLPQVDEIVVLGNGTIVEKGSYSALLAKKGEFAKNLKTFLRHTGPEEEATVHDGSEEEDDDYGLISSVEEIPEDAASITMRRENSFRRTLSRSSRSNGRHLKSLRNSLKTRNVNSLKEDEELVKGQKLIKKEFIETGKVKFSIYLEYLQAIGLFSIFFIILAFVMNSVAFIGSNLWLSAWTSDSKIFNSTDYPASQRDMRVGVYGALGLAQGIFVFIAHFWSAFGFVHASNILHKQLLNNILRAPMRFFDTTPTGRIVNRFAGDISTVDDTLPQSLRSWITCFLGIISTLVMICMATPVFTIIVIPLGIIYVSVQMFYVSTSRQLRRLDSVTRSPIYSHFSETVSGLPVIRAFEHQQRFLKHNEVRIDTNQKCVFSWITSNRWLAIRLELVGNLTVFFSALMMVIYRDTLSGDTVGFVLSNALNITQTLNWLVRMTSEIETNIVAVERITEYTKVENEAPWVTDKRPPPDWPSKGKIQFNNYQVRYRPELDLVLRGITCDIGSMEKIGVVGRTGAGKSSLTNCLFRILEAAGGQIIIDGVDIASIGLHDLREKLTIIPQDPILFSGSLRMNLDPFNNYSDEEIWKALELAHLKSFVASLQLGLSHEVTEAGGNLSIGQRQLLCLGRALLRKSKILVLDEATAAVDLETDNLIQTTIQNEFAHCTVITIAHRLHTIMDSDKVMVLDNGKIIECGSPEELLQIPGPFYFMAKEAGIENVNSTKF
# Chain of P-gp (P08183 whole entry): as the sequence (P08183 whole entry) above
smiles,measurement,setting,value
"O=S(=O)(c1cc(Cl)c(O)c2ncccc12)N1CCCC1 [Compound 29, 7-Chloro-5-(pyrrolidin-1-ylsulfonyl)quinolin-8-ol]",Hepatocyte Stability (Rat),rat hepatocytes,14 μL/min/10^6 cells
same,rat PK profile (in words),Rat pharmacokinetics,very low clearance and long half-life
same,clearance,Rat pharmacokinetics,1 mL/min/kg
"O=S(=O)(c1ccc(O)c2ncccc12)N1CCC(c2ccc(F)cc2)C1 (centres unmarked) [Compound 13, 5-((3-(4-Fluorophenyl)pyrrolidin-1-yl)sulfonyl)quinoline-8-ol]",metabolic stability / clearance in rat hepatocytes (in words),rat hepatocytes,Poor metabolic stability
"O=S(=O)(c1ccc(O)c2ncccc12)C1CCCC1 [Compound 11, 5-(Cyclopentylsulfonyl)quinoline-8-ol]",clearance,Rat pharmacokinetics,26 mL/min/kg
"O=S(=O)(c1cc(Cl)c(O)c2ncccc12)C1CCCC1 [Compound 26, 7-Chloro-5-(cyclopentylsulfonyl)quinolin-8-ol]",Hepatocyte Stability (Rat),rat hepatocytes,18 μL/min/10^6 cells
same,rat PK profile (in words),Rat pharmacokinetics,very low clearance and long half-life
"O=S(=O)(c1ccc(O)c2ncccc12)N1CCCC1 [Compound 12, 5-(Pyrrolidin-1-ylsulfonyl)quinoline-8-ol]",Hepatocyte Stability (Rat),rat hepatocytes,177 μL/min/10^6 cells
same,metabolic stability / clearance in rat hepatocytes (in words),rat hepatocytes,Poor metabolic stability
"O=S(=O)(c1ccc(O)c2ncccc12)N1CCCC1Cc1ccccc1 (centres unmarked) [Compound 16, 5-((2-Benzylpyrrolidin-1-yl)sulfonyl)quinoline-8-ol]",Hepatocyte Stability (Rat),rat hepatocytes,228 μL/min/10^6 cells
same,metabolic stability / clearance in rat hepatocytes (in words),rat hepatocytes,high hepatocyte clearance
same,overall exposure in mouse (in words),[1],low overall exposure
"Cc1ccc(C(=O)c2cc(O)c(O)c([N+](=O)[O-])c2)cc1 [Compound 1, tolcapone, reference compound]",CSF,[2]; 4 hours after 15mpk ip,BLQ
same,Free Brain,[2]; 4 hours after 15mpk ip,BLQ
same,brain penetration (in words),[3],low but measurable levels in the brain
same,hepatic toxicity (in words),[4],associated with hepatic toxicity
"CCN(CC)C(=O)/C(C#N)=C/c1cc(O)c(O)c([N+](=O)[O-])c1 [Compound 2, entacapone]",brain penetration (in words),[3],negligible brain penetration
"Cc1ccc(S(=O)(=O)c2cc(Br)c(O)c3ncccc23)cc1 [Compound 23, 7-Bromo-5-tosylquinolin-8-ol]",MB-COMT inhibition / potency (in words),Human MB-COMT,reduced MB-COMT potency
"Oc1cccc2cccnc12 [Compound 4, 8-hydroxyquinoline, reference compound]",MB-COMT inhibition / potency (in words),Human MB-COMT,abolished MB-COMT inhibition
"O=S(=O)(c1ccc(C(F)(F)F)cc1)c1ccc(O)c2ncccc12 [Compound 17, 5-((4-(Trifluoromethyl)phenyl)sulfonyl)quinolin-8-ol]",Hepatocyte Stability (Rat),rat hepatocytes,46 μL/min/10^6 cells
same,metabolic stability / clearance in rat hepatocytes (in words),rat hepatocytes,high hepatocyte clearance
"Cc1cc(S(=O)(=O)N2CCCC2)c2cccnc2c1O [Compound 30, 7-Methyl-5-(pyrrolidin-1-ylsulfonyl)quinolin-8-ol]",MB-COMT inhibition / potency (in words),Human MB-COMT,tolerated
same,Hepatocyte Stability (Rat),rat hepatocytes,103 μL/min/10^6 cells
same,metabolic stability / clearance in rat hepatocytes (in words),rat hepatocytes,no impact on clearance
"CCS(=O)(=O)c1ccc(O)c2ncccc12 [Compound 15, 5-(Ethylsulfonyl)quinoline-8-ol]",Hepatocyte Stability (Rat),rat hepatocytes,39 μL/min/10^6 cells
same,metabolic stability / clearance in rat hepatocytes (in words),rat hepatocytes,high hepatocyte clearance
same,overall exposure in mouse (in words),[1],low overall exposure
"O=S(=O)(c1cc(F)c(O)c2ncccc12)N1CCCC1 [Compound 28, 7-Fluoro-5-(pyrrolidin-1-ylsulfonyl)quinolin-8-ol]",Hepatocyte Stability (Rat),rat hepatocytes,21 μL/min/10^6 cells
same,rat PK profile (in words),Rat pharmacokinetics,good pharmacokinetics
same,clearance,Rat pharmacokinetics,11 mL/min/kg
same,concentration at 4 h,[2],77 nM
same,"HVA decrease, significance versus vehicle (in words)",[5],statistically significant difference
same,Non-specific binding to CSF (bound),[6],51–57%
same,substrate or inhibitor of P-gp (in words),P-gp,not found to be a substrate or an inhibitor
same,substrate or inhibitor of BCRP (in words),BCRP,not found to be a substrate or an inhibitor
same,substrate or inhibitor of MRP2 (in words),MRP2,not found to be a substrate or an inhibitor
"O=S(=O)(c1ccc(F)cc1)c1cc(Cl)c(O)c2ncccc12 [Compound 19, 7-Chloro-5-((4-fluorophenyl)sulfonyl)quinolin-8-ol]",Hepatocyte Stability (Rat),rat hepatocytes,4 μL/min/10^6 cells
same,rat PK profile (in words),Rat pharmacokinetics,very low clearance and long half-life
same,clearance,Rat pharmacokinetics,0.31 mL/min/kg
"Cc1ccc(S(=O)(=O)c2cc(F)c(O)c3ncccc23)cc1 [Compound 21, 7-Fluoro-5-tosylquinolin-8-ol]",Hepatocyte Stability (Rat),rat hepatocytes,36 μL/min/10^6 cells
same,clearance,Rat pharmacokinetics,27 mL/min/kg
"Cc1ccc(S(=O)(=O)c2cc(Cl)c(O)c3ncccc23)cc1 [Compound 22, 7-Chloro-5-tosylquinolin-8-ol]",Hepatocyte Stability (Rat),rat hepatocytes,78 μL/min/10^6 cells
same,clearance,Rat pharmacokinetics,25 mL/min/kg
same,P-gp substrate (in words),P-glycoprotein,not substrates for the transporter
"Cc1c(Cl)c(C)[n+]([O-])c(Cl)c1-c1noc(-c2cc(O)c(O)c([N+](=O)[O-])c2)n1 [Compound 3, opicapone]",brain penetration (in words),[3],negligible brain penetration
"COc1ccc(S(=O)(=O)N2CCCC2)c2cccnc12 [Compound 14, 8-Methoxy-5-(pyrrolidin-1-yulsulfonyl)quinoline]",MB-COMT inhibition / potency (in words),Human MB-COMT,no appreciable inhibition of MB-COMT
"O=S(=O)(c1cc(F)c(O)c2ncccc12)C1CCCC1 [Compound 25, 5-(Cyclopentylsulfonyl)-7-fluoroquinolin-8-ol]",Hepatocyte Stability (Rat),rat hepatocytes,19 μL/min/10^6 cells
same,rat PK profile (in words),Rat pharmacokinetics,good pharmacokinetics
same,clearance,Rat pharmacokinetics,0.62 mL/min/kg
same,concentration at 4 h,[2],139 nM
same,"HVA decrease, significance versus vehicle (in words)",[5],statistically significant difference
same,Non-specific binding to CSF (bound),[6],51–57%
"O=S(=O)(c1ccc(F)cc1)c1cc(F)c(O)c2ncccc12 [Compound 20, 7-Fluoro-5-((4-fluorophenyl)sulfonyl)quinolin-8-ol]",Hepatocyte Stability (Rat),rat hepatocytes,15 μL/min/10^6 cells
same,clearance,Rat pharmacokinetics,12 mL/min/kg
same,P-gp substrate (in words),P-glycoprotein,not substrates for the transporter
same,concentration at 4 h,[2],59 nM
same,Non-specific binding to CSF (bound),[6],51–57%
"O=S(=O)(c1ccc(C(F)(F)F)cc1)c1cc(F)c(O)c2ncccc12 [Compound 18, 7-Fluoro-5-((4-(trifluoromethyl)phenyl)sulfonyl)quinolin-8-ol]",Hepatocyte Stability (Rat),rat hepatocytes,12 μL/min/10^6 cells
same,clearance,Rat pharmacokinetics,13 mL/min/kg
